Screening data: PubChem, Broad Institute
The list is not random: actives were taken first. Their share in the collection is about 5.9%.
T cruzi growth = T. cruzi intracellular proliferation inhibitors, primary screen, cell-based, beta-gal Tulahuen parasites, NIH3T3 host, luminescence. T. cruzi beta-gal in NIH3T3, GalScreen luminescence, 90 h. inhibition, % at 8.34 µM. actives 5.9% (n = 77,000). AID 624255, 2012;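 active = mean inhibition above about 93%, with at least 55% of replicates each passing it, limit read from the data, passing the limit was not always enough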
Pf Dd2 growth = P. falciparum Dd2 growth inhibitors, primary screen, SYBR Green fluorescence, single dose replicates; 72 h; active compounds read low; AID 1159554, 2015; actives 2.3% (n = 94,000); activity change, % at 10 µM; in the data active = activity change below about -80%
IDH1 R132H inh = inhibitors of IDH1 R132H reductase, primary screen, biochemical, plate reader, single point; actives 0.18% (n = 70,000); inhibition, % at 10 µM; diaphorase/resazurin fluorescence, 60 min; Isocitrate dehydrogenase [NADP] cytoplasmic (Homo sapiens), O75874; in the data active = inhibition above about 34%;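 note: 0% = DMSO and 100% = no enzyme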
Target sequence (O75874 whole entry R132H): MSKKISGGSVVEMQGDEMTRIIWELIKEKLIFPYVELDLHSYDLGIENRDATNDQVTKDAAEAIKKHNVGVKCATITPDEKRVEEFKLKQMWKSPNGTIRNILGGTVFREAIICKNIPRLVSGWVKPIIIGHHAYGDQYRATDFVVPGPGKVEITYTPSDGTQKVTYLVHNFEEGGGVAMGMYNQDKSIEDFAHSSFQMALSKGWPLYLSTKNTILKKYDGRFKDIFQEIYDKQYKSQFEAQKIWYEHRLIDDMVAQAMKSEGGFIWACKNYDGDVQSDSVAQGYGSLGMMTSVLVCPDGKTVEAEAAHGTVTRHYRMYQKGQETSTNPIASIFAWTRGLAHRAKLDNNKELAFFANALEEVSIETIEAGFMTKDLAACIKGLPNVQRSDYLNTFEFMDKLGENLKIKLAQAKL
GASC1 inh = inhibitors of GASC-1 (KDM4C) histone demethylase, primary screen, biochemical, single concentration HTS; GST-KDM4C 2-372, H3K9me3 peptide, LANCE TR-FRET; inhibition, % at 12.5 µM; actives 0.15% (n = 96,000); AID 720574, 2013;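 active = mean replicate inhibition above about 25%, with at least 55% of replicates also reaching it, limit read from the data, passing the limit was not always enough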
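System: N-terminal GST-fused human GASC-1 (KDM4C) fragment, residues 2-372; amount: enzyme final amount 10 nM; incubation: reaction 30 min RT, detection step 1 h RT; medium: HEPES buffer, pH 7.5, plus ascorbate; technique: LANCE TR-FRET, Eu antibody, ULight-streptavidin, EDTA, ex 340 nm, em 618/671 nm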
* = called active by the depositor.

Results for Cc1nnc(SCC(=O)n2c3c(c4ccccc42)CC(C)CC3)s1 (stereo not given) ?
IDH1 R132H inh: -0.6

What do the screens show for `CCn1c(SCC(=O)c2ccc(OC)cc2)nnc1-c1cc2cc(Br)ccc2o1`?
IDH1 R132H inh: -0.1

Results for C[C@H](CO)N1C[C@H](C)[C@H](CN(C)Cc2ccc(C(=O)Nc3ccccc3N)cc2)Oc2ccc(NC(=O)C3CCCCC3)cc2CC1=O ?
T cruzi growth: 84.3; Pf Dd2 growth: -83.6*; IDH1 R132H inh: -0.1; GASC1 inh: 14.4

How did Cn1c(CN2C(=O)CSc3ccc(C(F)(F)F)cc32)nnc1SCc1ccccc1 do in these assays?
IDH1 R132H inh: 0.8

Results for COc1ccc(CN(C)C[C@@H]2OCCCC[C@H](C)Oc3ccc(NC(=O)Nc4ccc5c(c4)OCO5)cc3C(=O)N([C@H](C)CO)C[C@H]2C)cc1 ?
T cruzi growth: 52.3; Pf Dd2 growth: -51.5; IDH1 R132H inh: 1.2; GASC1 inh: -0.5

Results for COc1ccc(NC(=O)Nc2ccc3c(c2)C(=O)N([C@@H](C)CO)C[C@H](C)[C@H](CN(C)Cc2ccccc2)OCCCC[C@@H](C)O3)cc1 ?
T cruzi growth: 89.0; Pf Dd2 growth: -55.9; GASC1 inh: -0.8

How did CS(=O)(=O)N(CC(=O)Nc1cccc(C(F)(F)F)c1)c1ccc(F)c(Cl)c1 do in these assays?
IDH1 R132H inh: 0.3

What do the screens show for `C[C@@H]1CN([C@H](C)CO)C(=O)Cc2cc(N(C)C)ccc2O[C@@H]1CN(C)Cc1ccc(Oc2ccccc2)cc1`?
T cruzi growth: 40.1; Pf Dd2 growth: 0.9; IDH1 R132H inh: 1.5; GASC1 inh: 0.6

How did C[C@H](CO)N1C[C@H](C)[C@@H](CN(C)C(=O)Nc2cccc(Cl)c2Cl)OCc2ccccc2-c2ccccc2C1=O do in these assays?
Pf Dd2 growth: -84.1*; GASC1 inh: -2.8

What do the screens show for `C[C@@H]1CN([C@H](C)CO)C(=O)c2cccc(NS(=O)(=O)c3ccccc3)c2O[C@H]1CN(C)Cc1ccc(-c2ccccc2)cc1`?
T cruzi growth: -86.9; Pf Dd2 growth: -90.8*; IDH1 R132H inh: 1.6; GASC1 inh: 0.7

How did O=[N+]([O-])c1cccc(NC(=S)NCCn2cc(Cl)cn2)c1 do in these assays?
IDH1 R132H inh: 0.0

Results for C[C@H]1CN([C@@H](C)CO)C(=O)c2ccccc2-c2ccccc2CO[C@H]1CN(C)S(=O)(=O)c1ccc(Cl)cc1 ?
T cruzi growth: 51.1; Pf Dd2 growth: -82.8*; GASC1 inh: 0.6

How did COc1ccc(S(=O)(=O)N(C)C[C@H]2OCCCC[C@H](C)Oc3ccc(NS(=O)(=O)c4cccs4)cc3C(=O)N([C@H](C)CO)C[C@H]2C)cc1 do in these assays?
T cruzi growth: -36.6; Pf Dd2 growth: -81.0*; GASC1 inh: 0.4

How did COc1cccc(C(=O)c2oc3ccccc3c2NC(=O)CCc2ccccc2)c1 do in these assays?
IDH1 R132H inh: 0.0

How did COc1ccc(CN2CC3(CCN(C(=O)c4ccccc4)CC3)c3c([nH]c4cc(OC)ccc34)[C@@H]2CO)cc1 do in these assays?
Pf Dd2 growth: -87.6*; GASC1 inh: -1.3

What do the screens show for `C[C@H](CO)N1C[C@H](C)[C@H](CN(C)S(=O)(=O)c2cccc(F)c2)Oc2ncc(C#Cc3ccccc3)cc2C1=O`?
T cruzi growth: 39.2; Pf Dd2 growth: -71.7; IDH1 R132H inh: -1.4; GASC1 inh: -1.5

What do the screens show for `Cc1noc(C)c1S(=O)(=O)N(C)C[C@H]1OCc2ccccc2-c2c(n(C)c3ccccc23)C(=O)N([C@@H](C)CO)C[C@H]1C`?
T cruzi growth: 84.3; Pf Dd2 growth: -88.7*; IDH1 R132H inh: -1.3; GASC1 inh: 8.1

What do the screens show for `CC(C(=O)Nc1ccc(Cl)c(Cl)c1)N(c1ccccc1)S(C)(=O)=O` (stereo not given)?
IDH1 R132H inh: -0.2

How did COc1ccc(CN(C)C[C@@H]2Oc3c(NC(=O)CCCCCC(=O)Nc4ccccc4N)cccc3C(=O)N([C@@H](C)CO)C[C@H]2C)cc1 do in these assays?
Pf Dd2 growth: -90.3*; GASC1 inh: -2.1

Results for Cc1ccc(S(=O)(=O)N(C)C[C@@H]2Oc3ccc(NC(=O)Cc4cn(C)c5ccccc45)cc3CC(=O)N([C@@H](C)CO)C[C@H]2C)cc1 ?
T cruzi growth: 47.7; Pf Dd2 growth: -83.3*; IDH1 R132H inh: 0.6; GASC1 inh: -5.8
